Results on four molecules are retold here after ChEMBL document CHEMBL1121657, “Effects of 1-arylpyrroles and naphthoflavones upon cytochrome P-450 dependent monooxygenase activities” (J Med Chem, 1981).

The species named for assay [1] is Rattus norvegicus. The assay is described as follows: Michaelis-Menten constant for 7-ethoxycoumarin deethylation in rat liver microsomes exposed to beta-naphthoflavone at 150 uM. The settings on record: Microsome. The procedure, abridged:
(§1)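 Liver microsomes from male Sprague-Dawley rats given 3MC or βNF ip (50 mg/kg/day, corn oil, 3 days), harvested day 4. NADPH-regenerating system in 0.1 M Tris-HCl pH 7.4. Substrate 2.5-300 μM final. Inhibitor added from methanol stock. Reaction started with 0.375-0.56 mg microsomal protein, run 4 min at 37 °C, stopped with TCA. 7-Hydroxycoumarin fluorescence read at pH 10.3. At least four assays per substrate concentration. KM and Vmax by direct linear method, with distribution-free 95% confidence limits.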
(Microsomes from liver hold many membrane-bound enzymes, among them those of drug oxidation.)

For assay [2], the species on record is Rattus norvegicus. The assay is described as follows: Michaelis-Menten constant for 7-ethoxycoumarin deethylation in rat liver microsomes exposed to beta-naphthoflavone at 50 uM. The settings on record: Microsome. The procedure, abridged:
(§2)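 Liver microsomes from young male Sprague-Dawley rats (75-125 g) given the inducer ip in corn oil at 50 mg/kg on 3 successive days, microsomes isolated on day 4. 7-Ethoxycoumarin (2.5 to 300 μM final) in 0.1 M Tris-HCl pH 7.4 with NADPH-regenerating system. Reaction started with microsomal protein (0.375-0.56 mg), run 4 min at 37 °C, stopped with TCA. 7-Hydroxycoumarin read fluorometrically at pH 10.3. Inhibitor added from methanol stock, ≥4 assays per condition. KM/Vmax obtained by the Eisenthal–Cornish-Bowden direct linear method with 95% distribution-free confidence limits.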

The species named for assay [3] is Rattus norvegicus. The assay is described as follows: Maximum rate constant for 7-ethoxycoumarin deethylation in rat liver microsomes exposed to beta-naphthoflavone at 150 uM. The conditions noted are these: Microsome. The procedure, abridged: as §1
Assay [4] can be described thus: Compound was evaluated for inhibition constant, in liver microsomes from beta-naphthoflavone-exposed rats. The arrangement: species or system Rattus norvegicus, Microsome.
The species named for assay [5] is Rattus norvegicus. Put plainly: Maximum rate constant for 7-ethoxycoumarin deethylation in rat liver microsomes exposed to beta-naphthoflavone at 100 uM. The conditions noted are these: Microsome. The procedure, abridged: as §1
Assay [6] is filed under the species Rattus norvegicus. The assay is described as follows: Maximum rate constant for 7-ethoxycoumarin deethylation in rat liver microsomes exposed to beta-naphthoflavone at 50 uM. The settings on record: Microsome. The procedure, abridged: as §1
The species named for assay [7] is Rattus norvegicus. Put plainly: Michaelis-Menten constant for 7-ethoxycoumarin deethylation in rat liver microsomes exposed to beta-naphthoflavone at 10 uM […]. The conditions noted are these: Microsome. The procedure, abridged:
as §1

Assay [8] is filed under the species Rattus norvegicus. Put plainly: Compound was evaluated for alpha -rate constant, in liver microsomes from beta-naphthoflavone-exposed rats. The conditions noted are these: Microsome. The procedure, abridged:
(§3)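 Rats (male Sprague-Dawley, 75-125 g) dosed ip with 3MC or βNF, 50 mg/kg in corn oil, on 3 successive days; liver microsomes isolated day 4. 7-Ethoxycoumarin deethylation (2.5-300 μM substrate) measured with inhibitor present; KM and Vmax by Eisenthal–Cornish-Bowden direct linear method. Ki from x-intercept of least-squares KM/Vmax vs [I]; αKi from x-intercept of 1/Vmax vs [I].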

For assay [9], the species on record is Rattus norvegicus. Put plainly: Compound was evaluated for alpha -rate constant, in liver microsomes from 3-methylcholanthrene-exposed rats. The settings on record: Microsome. The procedure, abridged:
as §3

The species entered for assay [10] is Rattus norvegicus. Put plainly: Michaelis-Menten constant for 7-ethoxycoumarin deethylation in rat liver microsomes exposed to beta-naphthoflavone at 500 uM. The settings on record: Microsome. The procedure, abridged:
as §2

The species entered for assay [11] is Rattus norvegicus. The assay is described as follows: Michaelis-Menten constant for 7-ethoxycoumarin deethylation in rat liver microsomes exposed to 3-methylcholanthrene at concentration of 50 nM. The conditions noted are these: Microsome.
For assay [12], the species on record is Rattus norvegicus. The assay is described as follows: Michaelis-Menten constant for 7-ethoxycoumarin deethylation in rat liver microsomes exposed to beta-naphthoflavone at 1500 nM. The settings on record: Microsome.
Assay [13] in a line: Compound was evaluated for inhibition constant, in liver microsomes from 3-methylcholanthrene-exposed rats. Also on record: species or system Rattus norvegicus, Microsome.
The species entered for assay [14] is Rattus norvegicus. The assay is described as follows: Michaelis-Menten constant for 7-ethoxycoumarin deethylation in rat liver microsomes exposed to exposed to 3-methylcholanthrene at concentration. The conditions noted are these: Microsome.
The species entered for assay [15] is Rattus norvegicus. Put plainly: Maximum rate constant for 7-ethoxycoumarin deethylation in rat liver microsomes exposed to beta-naphthoflavone at concentration of 500 uM. The conditions noted are these: Microsome. The procedure, abridged:
as §1

Assay [16] is filed under the species Rattus norvegicus. Put plainly: Maximum rate constant for 7-ethoxycoumarin deethylation in rat liver microsomes exposed to 3-methylcholanthrene at concentration of 50 nM. The conditions noted are these: Microsome.
The species entered for assay [17] is Rattus norvegicus. Put plainly: Maximum rate constant for 7-ethoxycoumarin deethylation in rat liver microsomes exposed to beta-naphthoflavone at concentration of 1000 uM. The settings on record: Microsome. The procedure, abridged: as §1
The species entered for assay [18] is Rattus norvegicus. The assay is described as follows: Maximum rate constant for 7-ethoxycoumarin deethylation in rat liver microsomes exposed to 3-methylcholanthrene at concentration of 100 nM. The conditions noted are these: Microsome.
Assay [19] is filed under the species Rattus norvegicus. The assay is described as follows: Compound was evaluated for alpha -rate constant, in liver microsomes from beta-naphthoflavone-exposed rats; competitive inhibition. The settings on record: Microsome. The procedure, abridged:
as §3

The species entered for assay [20] is Rattus norvegicus. Put plainly: Maximum rate constant for 7-ethoxycoumarin deethylation in rat liver microsomes exposed to 3-methylcholanthrene at concentration of 200 uM. The settings on record: Microsome, 225 nM, in the assay text read “225 nM” for “200 uM”. The procedure, abridged: as §1
The species named for assay [21] is Rattus norvegicus. The assay is described as follows: Michaelis-Menten constant for 7-ethoxycoumarin deethylation in rat liver microsomes exposed to beta-naphthoflavone at 1000 nM. The settings on record: Microsome.
Assay [22] is filed under the species Rattus norvegicus. Put plainly: Maximum rate constant for 7-ethoxycoumarin deethylation in rat liver microsomes exposed to beta-naphthoflavone at concentration of 1500 uM. The conditions noted are these: Microsome. The procedure, abridged: as §1
The species named for assay [23] is Rattus norvegicus. The assay is described as follows: Michaelis-Menten constant for 7-ethoxycoumarin deethylation in rat liver microsomes exposed to 3-methylcholanthrene at concentration of 100 uM. The conditions noted are these: Microsome. The procedure, abridged:
as §1

For assay [24], the species on record is Rattus norvegicus. Put plainly: Michaelis-Menten constant for 7-ethoxycoumarin deethylation in rat liver microsomes exposed to beta-naphthoflavone at 1 uM. The conditions noted are these: Microsome. The procedure, abridged: as §1
The species entered for assay [25] is Rattus norvegicus. Put plainly: Maximum rate constant for 7-ethoxycoumarin deethylation in rat liver microsomes exposed to beta-naphthoflavone at 5 uM. The settings on record: Microsome. The procedure, abridged: as §1
Assay [26] is filed under the species Rattus norvegicus. The assay is described as follows: Michaelis-Menten constant for 7-ethoxycoumarin deethylation in rat liver microsomes exposed to beta-naphthoflavone at 2.5 uM. The conditions noted are these: Microsome. The procedure, abridged:
as §1

For assay [27], the species on record is Rattus norvegicus. The assay is described as follows: Michaelis-Menten constant for 7-ethoxycoumarin deethylation in rat liver microsomes exposed to beta-naphthoflavone at 5 uM. The conditions noted are these: Microsome. The procedure, abridged: as §1
The species entered for assay [28] is Rattus norvegicus. Put plainly: Maximum rate constant for 7-ethoxycoumarin deethylation in rat liver microsomes exposed to beta-naphthoflavone at 2.5 uM. The settings on record: Microsome. The procedure, abridged: as §1
The species named for assay [29] is Rattus norvegicus. Put plainly: Maximum rate constant for 7-ethoxycoumarin deethylation in rat liver microsomes exposed to beta-naphthoflavone at 1 uM. The settings on record: Microsome. The procedure, abridged: as §1

As for `c1ccc(-n2cccc2)cc1`, the Km in [1] was determined as 64.3 µM; in assay [2], 28.4 µM; in assay [7], 41.2 µM. Besides, the Vmax (pM min-1 mg-1) in [3] is 669; in assay [5], 760; in assay [6], 819. Also, the Ki in assay [4] was found to be 27 µM. Further, the Alpha Ki in assay [8] amounted to 430 µM.

For `c1ccc(-c2c[nH]cn2)cc1`, the figures for the Alpha Ki in assay [9] and in assay [8] were 64 µM and 75 µM, respectively.

Consider `O=c1cc(-c2ccccc2)oc2ccccc12` [FLAVONE], for which the Km in assay [10] stood at 50.3 µM; in [11] it was 22.3 µM; in [12] it was 136 µM; in assay [14], 62.6 µM; in assay [21], 115 µM; in [23], 35.8 µM. For the same molecule, the Ki in [13] is 0.033 µM; in [4], 0.19 µM. The Vmax (pM min-1 mg-1) was 1340 in assay [15]; 153 in [16]; 1370 in [17]; 149 in [18]; 120 in assay [20]; 1330 in [22]. In addition, the Alpha Ki in [9] was 0.57 µM; in assay [19], “Competitive inhibition”.

Turning to `CC(C)c1ccccc1-n1ccnc1`, the Km was found to be 22.1 µM in assay [24], 35.8 µM in assay [26] and 41.7 µM in [27]. The Ki in assay [4] is 0.3 µM. Moreover, the Vmax (pM min-1 mg-1) in assay [25] was 227; in [28] it was 346; in [29] it was 734. In [8], this molecule came in with an Alpha Ki of 1.4 µM.

As a reminder, the Km is the concentration of substrate that gives half-maximal velocity. The Ki is the dissociation constant of the complex between target and ligand, obtained from inhibition or displacement. Read a low Ki as a stronger hold on the target.
